# Source: PubChem (several laboratories)
# An excerpt weighted towards active compounds, which were near 1.6% of everything screened.
# NR2E3 ag-1 = inhibitors of NR2E3-RetCOR corepressor binding, primary screen, NR2E3 agonist project, biochemical, TR-FRET, GST-NR2E3, biotin-RetCOR | Photoreceptor-specific nuclear receptor (Homo sapiens), Q9Y5X4 | 1536-well | inhibition of corepressor binding, % at 4.78 µM | 320,000 compounds, 0.12% hits;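 active means percent inhibition above the cutoff of mean plus 3 SD of all tested compounds, set per screening campaign, cut at about 20% in these data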
# Target sequence (Q9Y5X4 whole entry, looked up): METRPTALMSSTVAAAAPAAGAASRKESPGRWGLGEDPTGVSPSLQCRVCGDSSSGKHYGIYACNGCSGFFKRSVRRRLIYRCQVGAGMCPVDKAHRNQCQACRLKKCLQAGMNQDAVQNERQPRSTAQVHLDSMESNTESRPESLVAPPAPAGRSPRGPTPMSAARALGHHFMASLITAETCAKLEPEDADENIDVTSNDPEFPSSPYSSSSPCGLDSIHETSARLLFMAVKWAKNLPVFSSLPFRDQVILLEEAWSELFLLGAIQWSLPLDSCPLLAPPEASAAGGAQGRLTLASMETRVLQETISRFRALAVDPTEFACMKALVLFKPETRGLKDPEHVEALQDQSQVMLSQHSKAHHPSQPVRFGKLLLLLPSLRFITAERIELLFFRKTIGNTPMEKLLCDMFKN
#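 Format: 1536-well format; test system: GST-NR2E3 and biotin-RetCOR proteins; read-out basis: percent inhibition of TR-FRET ratio; timing: 5 h incubation at 4 °C; detection: time-resolved FRET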
# NR2E3 ag-2 = NR2E3 agonists in two-hybrid cells, primary screen, cell-based, luminescence, CHO-S, Gal4-NCOR/VP16-NR2E3. Photoreceptor-specific nuclear receptor (Homo sapiens), Q9Y5X4. luciferase. inhibition of corepressor binding, % at 3.98 µM. 360,000 compounds, 0.35% hits. AID 602229, 2012;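 active means inhibition above the mean of all tested compounds plus 3 SD, cut at about 70% in these data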;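 further: higher means lower luciferase signal from less NR2E3 corepressor binding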
# NR1D1 modulator = modulators of Rev-erb alpha DNA binding, primary screen, biochemical, FITC-DNA, fluorescence polarization, uHTS; Nuclear receptor subfamily 1 group D member 1 (Homo sapiens), P20393; Rev-erbα–FITC-DNA binding, 90 min; activity, % at 10 µM; 370,000 compounds, 0.79% hits; AID 1259318, 2017;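 active means activity above about 14%, limit read from the data; passing the limit was not always enough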
# PG9 binder = binders of HIV-1 gp120 antibody PG9, primary screen, biochemical, TR-FRET; TR-FRET gp120-PG9 antibody binding; inhibition, % at 6.7 µM; 360,000 compounds, 0.43% hits; AID 624416, 2012; in the data active means inhibition above about 8.5%
# PKA-R2B activ = activators of PKA-R2B holoenzyme, primary screen, biochemical, fluorescence polarization, Cy5-IP20, human. cAMP-dependent protein kinase catalytic subunit beta (Homo sapiens) + cAMP-dependent …. PKA-R2B holoenzyme dissociation; R2B truncated from residue 108, S112A mutant; 0% DMSO only, 100% 113 µM cGMP. activation, % at 11.4 µM. 340,000 compounds, 0.079% hits;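 active means activation above a cutoff set at the mean over all compounds plus 3 SD, cut at about 18% in these data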;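 further: higher means more holoenzyme dissociation and a rise in polarization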
# PKA-R1A activ = activators of PKA-R1A holoenzyme, primary screen, biochemical, fluorescence polarization, Cy5-IP20, bovine R1A, mouse PKAc. PKA-R1A dissociation; scaled: DMSO 0%, 113 µM cGMP 100%. 340,000 compounds, 0.083% hits. activation, % at 11.4 µM;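 active means percent activation above the mean of all tested compounds plus 3 SD, cut at about 19% in these data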;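 further: higher means more PKAc released from R1A so a rise in polarization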
# NR2E3 ag conf = NR2E3 agonist confirmation in cells, cell-based, luminescence, CHO-S two-hybrid; CHO-S mammalian two-hybrid NR2E3-NCOR, luciferase luminescence; 2,300 compounds, 51% hits; AID 624378, 2012; inhibition, % at 3.98 µM; shares compounds with NR2E3 ag-2;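 active means average inhibition above a cutoff equal to the mean inhibition of all tested compounds plus one SD, cut at about 70% in these data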
# GAL4-VP16 luc = GAL4-VP16 reporter modulators, confirmation, counter-screen for NR2E3 agonist project, cell-based, luminescence, CHO-S, high throughput; 2,300 compounds, 29% hits; inhibition, % at 3.98 µM; shares compounds with NR2E3 ag-2; CHO-S GAL4-VP16 luciferase reporter;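 active means mean inhibition above a cutoff equal to the average over all tested compounds plus one standard deviation, cut at about 70% in these data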;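 further: luciferase from a UAS reporter driven by GAL4-VP16 transactivation; higher means less reporter light so more repression of VP16 activity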
# A number is an active result; . = inactive; / = not tested or not shown.
SMILES,NR2E3 ag-1,NR2E3 ag-2,NR1D1 modulator,PG9 binder,PKA-R2B activ,PKA-R1A activ,NR2E3 ag conf,GAL4-VP16 luc
O=C(OCc1cn(Cc2ccc(Cl)cc2)nn1)N1CCOCC1,/,/,.,/,/,/,/,/
Cc1ccc(-n2ncc3c2CCCC3NC(=O)CCCN2CCCC2=O)cc1C (configuration not stated),.,.,.,.,.,.,/,/
Cc1ccc(NC(=O)C(C)c2cccc(C(=O)c3ccccc3)c2)cc1O (configuration not stated),.,.,.,.,.,.,94.6,80.1
CCCn1c(=S)[nH]c2cc(C(=O)N3CCc4ccccc4C3)ccc2c1=O,.,.,.,.,.,.,/,/
CCOC(=O)c1ccc(S(=O)(=O)NC2CCC(C)CC2)cc1 (configuration not stated),.,.,.,.,.,.,.,.
COc1ccc(OC)c(CCNC(=O)Cn2nc(C)c3c(C)n(-c4ccc(C)cc4)nc3c2=O)c1,.,74,.,.,.,.,.,.
Cc1nc(NCCc2ccc(S(N)(=O)=O)cc2)c2c(C)c(C)sc2n1,.,.,.,.,.,.,72.9,.
COC(=O)[C@]12C[C@H](CC(=O)NCc3cccc(C(F)(F)F)c3)C(=O)N(CCc3ccc(OC)c(OC)c3)C1=C[C@H](C(C)C)O[C@@H]2C1CC1,/,/,.,/,/,/,/,/
CC(=O)Nc1ccc(C(/C=C/c2ccccc2)Cc2ccccc2)cc1 (configuration not stated),/,/,.,/,/,/,/,/
Cc1ccc(CC(=O)Nc2ccncc2)cc1,.,.,.,.,.,.,.,.
CC(C)c1ccc(CNc2nc(NCC3CC3)nc3ccsc23)cc1,/,.,.,.,/,/,.,.
Cn1c(=O)c(C#N)c(-c2ccc(F)cc2)c2cc(C(=O)c3cc(Cl)cc(Cl)c3O)cnc21,.,94,.,.,.,.,100,94
Cc1ccc(-n2nc3c(=O)n(C(C)C(=O)NCCC4=CCCCC4)nc(C)c3c2C)cc1 (configuration not stated),.,.,.,.,.,.,.,.
CCCOC(=O)c1ccc(Oc2cn[nH]c2-c2ccc(O)cc2O)cc1,.,.,.,.,.,.,.,.
Cc1cccc(CCNS(=O)(=O)c2ccc3c(c2)NC(=O)C(C)S3)c1 (configuration not stated),.,.,.,.,.,.,.,.
O=C(Nc1ccc(F)cc1F)N1CCCN(c2ccc(C(F)(F)F)cn2)CC1,.,.,.,.,.,.,/,/
CCOC(=O)Nc1ccc2c(c1)C(=NNC(=S)NC)c1ccccc1-2,/,86,.,.,.,.,.,.
Cc1c(C(C)NC(=O)c2cc(COc3cccc4cnccc34)on2)cnn1C (configuration not stated),.,72.1,.,.,.,.,.,.
CN(Cc1cnc2nc(N)nc(N)c2n1)c1ccc(C(=O)NC(CCC(=O)O)C(=O)O)cc1 (configuration not stated),/,.,.,.,.,.,.,.
CCCCCN1CCCCC(NC(=O)c2ccc3ccccc3c2)C1=O (configuration not stated),/,/,.,/,/,/,/,/
COc1cccc(NC(=O)c2cc(-c3cccnc3)nc3c(Cl)cccc23)c1,.,.,.,.,.,.,/,/
c1ccc(-c2csc3ncnc(NCC4COc5ccccc5O4)c23)cc1 (configuration not stated),.,91,.,.,.,.,98,89
Cc1ccc(-n2nnnc2SCn2nnc3ccccc3c2=O)c(C)c1,.,92.1,.,.,.,.,88.7,72.2
COc1ccc(C2Nc3ccccc3C(=O)N2Cc2cccnc2)cc1COc1c(C)cccc1C (configuration not stated),/,/,.,/,/,/,/,/
CN(C)S(=O)(=O)c1cccc(CSCc2cccc(S(=O)(=O)N(C)C)c2)c1,.,88,.,.,.,.,94,81
SMILES,NR2E3 ag-1,NR2E3 ag-2,NR1D1 modulator,PG9 binder,PKA-R2B activ,PKA-R1A activ,NR2E3 ag conf,GAL4-VP16 luc
O=C(OC12CCCN(C1)/C(=C/c1ccc(Cl)cc1)C2)c1ccc(F)cc1 (configuration not stated),/,/,.,/,/,/,/,/
CCOC(=O)C1C(=O)CC(C)(O)C(C(=O)OCC)C1c1ccc(OCC)cc1 (configuration not stated),.,.,.,.,.,.,/,/
CCNC(=O)N(C)[C@H]1C[C@H]2c3[nH]c4cccc(-c5ccc6c(c5)OCO6)c4c3CCN2C[C@H]1[C@H](C)O,/,/,.,/,/,/,/,/
Cc1ccc([C@H]2C(C(=O)O)=CC[C@@H](c3ccc(Cl)cc3)N2S(=O)(=O)c2ccc(C)cc2)cc1,/,.,.,.,.,.,/,/
Fc1ccc(NC(=S)N2CCCN(c3ccc(C(F)(F)F)cn3)CC2)c(F)c1,.,.,.,.,.,.,91,77
O=C(NC1CCCCN(Cc2ccc(Cl)cc2)C1=O)C(c1ccccc1)c1ccccc1 (configuration not stated),/,/,.,/,/,/,/,/
CSC(=Nc1ccccc1)C(C#N)c1nc2ccccc2[nH]1 (configuration not stated),.,.,.,.,.,.,/,/
NC(=O)C1CCN(c2nc(-c3ccc(OCc4ccccc4)cc3)cs2)CC1,/,/,.,/,/,/,/,/
COCCNC(=S)N/N=C(\C)c1ccccc1O,.,.,.,.,.,.,.,.
O=C(NC1CCCCN(Cc2cccc(C(F)(F)F)c2)C1=O)c1cccc(C(F)(F)F)c1 (configuration not stated),/,/,.,/,/,/,/,/
Cc1ccc2[nH]cc(S(=O)(=O)c3ccc(F)cc3)c(=O)c2c1,.,.,.,.,.,.,/,/
CC(=O)Oc1c(I)cc(I)cc1C(=O)Nc1ccc(Cl)cc1,.,106,.,.,.,.,99,87
COc1cc(NC(=O)C2CCCN(S(=O)(=O)c3cccc4cccnc34)C2)cc(OC)c1 (configuration not stated),/,/,.,/,/,/,/,/
Cc1ccc(C)c(NC(=O)CN2C(=O)CCSc3ccccc32)c1,/,/,.,/,/,/,/,/
